Most compounds without a hit are left out; they make up all but 2.3% or so of the library.
TRPC4 block – inhibitors of mouse TRPC4 channel, primary screen, Fluo4 calcium, HEK293 TRPC4beta/mu-opioid cells; DAMGO-evoked Fluo4 calcium flux; stronger effect = lower value; B-score at 10 µM; 0.39% of 300,000 active; AID 2247, 2010;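 active means B-score over 3 SD under the library average, no early fluorescence shift, positive overall ratio signal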
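Assay system: TRPC4beta/mu-opioid receptor HEK293 cell line; compound dosing: single concentration per test compound; detection: Fluo4 Ca2+ flux fluorescence; evaluation: per-well B score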
TRPC6 inh – mouse TRPC6 channel inhibitors, primary screen, cell-based, HEK293, membrane potential dye | B-score at 10 µM | Short transient receptor potential channel 6 (Mus musculus), Q61143 | 1.1% of 310,000 active | AID 2553, 2010 | ACh-evoked depolarization; stronger effect = lower value;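 active means B-score under library mean minus 3 SD, initial fluorescence not abnormally high, positive integrated signal ratio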;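 further: B-score derived from integrated fluorescence ratio over the kinetic read; more negative B-score means stronger inhibition of depolarization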
Target sequence (Q61143 whole entry, looked up): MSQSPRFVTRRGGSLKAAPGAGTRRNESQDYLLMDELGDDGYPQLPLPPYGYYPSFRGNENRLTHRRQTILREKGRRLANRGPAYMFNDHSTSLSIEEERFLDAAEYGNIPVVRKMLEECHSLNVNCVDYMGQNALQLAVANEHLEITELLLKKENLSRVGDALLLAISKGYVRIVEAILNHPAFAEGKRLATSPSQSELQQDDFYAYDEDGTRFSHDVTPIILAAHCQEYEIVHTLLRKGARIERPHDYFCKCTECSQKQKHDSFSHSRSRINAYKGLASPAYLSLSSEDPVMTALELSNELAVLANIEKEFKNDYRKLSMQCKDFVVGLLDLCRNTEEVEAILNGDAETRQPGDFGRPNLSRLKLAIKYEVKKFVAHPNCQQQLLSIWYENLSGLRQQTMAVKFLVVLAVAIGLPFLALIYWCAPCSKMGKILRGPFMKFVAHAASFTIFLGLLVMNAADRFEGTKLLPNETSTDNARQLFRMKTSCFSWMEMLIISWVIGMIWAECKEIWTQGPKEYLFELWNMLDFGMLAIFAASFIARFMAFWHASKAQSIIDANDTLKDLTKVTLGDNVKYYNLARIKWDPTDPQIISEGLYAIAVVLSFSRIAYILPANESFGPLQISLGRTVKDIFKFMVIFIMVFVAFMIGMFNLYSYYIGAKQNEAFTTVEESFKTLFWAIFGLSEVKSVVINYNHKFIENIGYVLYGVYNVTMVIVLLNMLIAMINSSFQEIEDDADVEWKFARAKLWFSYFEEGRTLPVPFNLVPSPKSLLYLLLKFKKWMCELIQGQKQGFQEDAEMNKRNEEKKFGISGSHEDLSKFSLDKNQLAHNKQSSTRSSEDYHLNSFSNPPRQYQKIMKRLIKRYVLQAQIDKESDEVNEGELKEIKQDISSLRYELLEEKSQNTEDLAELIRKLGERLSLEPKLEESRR
TRPC4 potent – positive allosteric modulators of TRPC4, primary screen, cell-based, mouse TRPC4beta, HEK293 mu-opioid, Fluo-4 calcium | Short transient receptor potential channel 4 (Mus musculus), Q9QUQ5 | DAMGO EC20, Fluo-4 Ca2+ flux; stronger effect = higher value | B-score at 10 µM | 0.42% of 310,000 active | AID 2227, 2009;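 active means B-score of calcium response area above 5 SD of library B-scores, with initial fluorescence ratio within 5 SD of library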
TRPC6 act – mouse TRPC6 channel activators, primary screen, cell-based, HEK293, membrane potential dye; B-score at 10 µM; 0.13% of 310,000 active; HEK293-TRPC6 membrane potential dye fluorescence; stronger effect = higher value; AID 2550, 2010;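 active means B-score of the integrated fluorescence ratio above library mean plus 3 SD, and starting fluorescence ratio within library mean plus 5 SD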;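 further: higher score means more depolarization so channel activation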
TRPC4 agonist – activators of mouse TRPC4 channel, primary screen, Fluo4 calcium, HEK293 TRPC4beta/mu-opioid cells; Short transient receptor potential channel 4 (Mus musculus), Q9QUQ5; Fluo4 calcium fluorescence; stronger effect = higher value; B-score at 10 µM; 0.49% of 310,000 active;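 active means B-score above 5 SD of library B-scores, and initial fluorescence ratio not above library mean plus 5 SD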;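 further: positive B-score marks a calcium rise read as TRPC4 activation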
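Material: TRPC4beta and mu-opioid receptor HEK293 stable cells | Incubation: 45 min room-temperature Fluo4 loading, 110 s read | Detection: Kinetic Fluo4 calcium fluorescence | Measure: Integrated baseline-normalised fluorescence ratio, converted to per-well B score | Benchmarks: Low control buffer alone, high control maximal DAMGO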
TRPC4 sel inh 2 – mouse TRPC4 off-target activity of TRPC6 inhibitors, second screen. 42% of 920 active. AID 2776. inhibition, % at 10 µM. HEK293 TRPC4/MOR, membrane potential dye fluorescence; channel activated by saturating DAMGO dose. shares compounds with TRPC6 inh;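 active means compounds whose fluorescence signal differed from control wells by over 3 SD, either direction, in both duplicate plates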
TRPC4 spec – mouse TRPC4 modulation by TRPC6 hits, confirmation, selectivity assay for TRPC6 inhibitor project, cell-based, HEK293 TRPC4/mu-opioid, membrane potential dye. shares compounds with TRPC6 inh. membrane potential fluorescence. activity change, negative = inhibition, % at 10 µM. 61% of 920 active. AID 2777, 2010;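 active means rise or fall in signal beyond 3 SD of buffer-only wells in both replicate plates, either sign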;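 further: integrated kinetic ratio of fluorescence range over baseline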
HEK293 MPD ctr 2-1 – nonspecific membrane potential effects, parental HEK293, confirmation, counter-screen for TRPC6 inhibitor project, cell-based, second counter screen; AID 2779, 2010; 31% of 920 active; shares compounds with TRPC6 inh; parental HEK293 membrane potential dye fluorescence; maximal acetylcholine challenge after compound addition; signal change vs control, % at 10 µM;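 active means membrane potential signal moving either way by over 3 SD of the maximum-effect control, in both duplicate plates, meaning non-specific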
HEK293 MPD ctr-1 – membrane potential modulation in parental HEK293, confirmation, counter-screen for TRPC6 inhibitor project, cell-based; shares compounds with TRPC6 inh; parental HEK293 membrane potential dye fluorescence; membrane potential signal change, % at 10 µM; 60% of 920 active;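 active means membrane potential signal shifting up or down by more than 3 SD of buffer-only wells, on both duplicate plates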
HEK293 MPD ctr-2 – parental HEK293 membrane potential modulation, confirmation, counter-screen for TRPC6 modulator project, cell-based. shares compounds with TRPC6 inh. membrane potential dye fluorescence. membrane potential signal change, % at 10 µM. 51% of 2,400 active. AID 488924, 2010;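 active means membrane potential signal moves up or down beyond 5 SD from buffer-only wells, on both duplicate plates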
HEK293 MPD ctr 2-2 – second check of TRPC6 modulator effects in parental HEK293 cells | 14% of 2,400 active | inhibition, % at 10 µM | shares compounds with TRPC6 inh | membrane potential dye fluorescence; after compound, maximal acetylcholine stimulation;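 active means membrane potential signal drops by more than 5 SD from the mean control signal, in both duplicate plates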
TRPC4/MOR mod – TRPC4 modulation by TRPC6 hit compounds, confirmation, selectivity assay for TRPC6 modulator project, cell-based, HEK293 TRPC4/mu-opioid, membrane potential dye, mouse; shares compounds with TRPC6 inh; membrane potential fluorescence; percent change from control (negative = decrease, positive = increase), % at 10 µM; 69% of 2,400 active;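 active means membrane potential signal moved up or down beyond 5 SD of buffer control wells, in both duplicate plates, actives on both sides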
TRPC4/MOR inh 2 – mouse TRPC4 off-target activity of TRPC6 modulators, second screen; shares compounds with TRPC6 inh; HEK293 TRPC4/mu-opioid, membrane potential dye fluorescence; stimulated with maximal-effect DAMGO; inhibition, % at 10 µM; 55% of 2,400 active;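 active means drop in membrane potential signal beyond 5 SD of the control wells in both duplicate plates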;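 further: TRPC4 counter screen for TRPC6 hits run under conditions tuned for TRPC6 not TRPC4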
TRPC6 block conf – mouse TRPC6 channel inhibitors, confirmation, HEK293 cells, membrane potential dye, duplicate. shares compounds with TRPC6 inh. inhibition, % at 10 µM. AID 488960, 2010. ACh-evoked depolarization. 43% of 3,300 active;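 active means fluorescence ratio falls more than 5 SD below the full-stimulation control mean, in both duplicate runs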;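 further: integrated fluorescence ratio of peak minus minimum over baseline after agonist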
TRPC6 act confirm – mouse TRPC6 channel activators, confirmation, HEK293 cells, membrane potential dye, duplicate | activation, % at 10 µM | shares compounds with TRPC6 inh | 11% of 2,800 active | HEK293-TRPC6 membrane potential dye fluorescence, FDSS;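 active means ratio signal rise beyond 5 SD above unstimulated control wells' mean, seen in both duplicate runs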
A number is an active result; - = inactive; . = not tested or not shown; + = active, no number.

SMILES	TRPC4 block	TRPC6 inh	TRPC4 potent	TRPC6 act	TRPC4 agonist	HEK293 MPD ctr-2	HEK293 MPD ctr 2-2	TRPC4/MOR mod	TRPC4/MOR inh 2	TRPC6 block conf	TRPC6 act confirm	others
O=C(COc1ccc2ccccc2c1CN1CCOCC1)N1CCc2ccccc21	-	-7.21	-	-	-	.	.	.	.	88.0%	-	TRPC4 sel inh 2=25.5%;TRPC4 spec=-;HEK293 MPD ctr 2-1=-;HEK293 MPD ctr-1=1.3%
CCn1c2c(c(=N)c3c1CCC3)CCC2	-	-7.04	-	-	-	-234.0%	-	-39.0%	39.5%	36.5%	-
CCCCn1c(NCc2ccc3c(c2)OCO3)nc2ccccc21	-	-5.2	-	-	-	-	-	-	88%	40%	-
COc1ccc(-n2c(CN3CCC(C(N)=O)CC3)nc3ccc([N+](=O)[O-])cc3c2=O)c(OC)c1	-	-	-	-	-	.	.	.	.	.	.
Cc1ccccc1-c1nc(CN2CCC(C(=O)NCc3ccco3)CC2)c(C)o1	-	-	-	-	-	.	.	.	.	.	.
O=c1cc(CNc2ccc(Br)cc2)nc2sccn12	-	-7	-	-	-	-	-	-	-	-	-
COc1ccc2[nH]c(=O)c(CN(C(C)=O)C3CCCCC3)cc2c1	-	-	-	-	-	.	.	.	.	.	.
Cc1ccc(C(=O)Nc2ccc(N3CCN(C)CC3)cc2)cc1C	-	-6.1	-	-	-	-	-	-15%	44%	42%	-
O=C(c1ccncc1)N1N=C(C2CCCCC2)CC1(O)C(F)(F)F (centres undefined)	-	-5.8	-	-	-	-	-	-	-	-	-
Cc1nc2scc(C)n2c(=O)c1S(=O)(=O)NCc1ccc(F)cc1	-	-	-	-	-	.	.	.	.	.	.
CCOC(=O)C1CCN(C(=O)COC(=O)c2ccccc2C(=O)c2ccc(Cl)cc2)CC1	-	-	-	-	-	.	.	.	.	.	.
